Measured values reported in ChEMBL document CHEMBL2407075, “Sulphonamido-quinoxalines: search for anticancer agent” (Eur J Med Chem, 2013).

Assays:
[1] = Growth inhibition of human Hs 578T cells at 10 uM after 48 hrs by sulforhodamine B assay; assay type: functional; settings: read-out: GI
How it was run: (§1)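 NCI-60 one-dose primary screen at a single 10 µM concentration. Cells in RPMI 1640 with 5% FBS, preincubated 24 h at 37 °C, 5% CO2. Drug exposure 48 h, then TCA fixation, SRB staining and absorbance at 515 nm. Percent growth calculated against time-zero and untreated control wells, then converted to percent growth inhibition.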

HCT-15 = assay: Growth inhibition of human HCT15 cells at 10 uM after 48 hrs by sulforhodamine B assay; assay type: functional; settings: HCT-15, 48 h, read-out: GI; how it was run: as §1
M14 = assay: Growth inhibition of human M14 cells at 10 uM after 48 hrs by sulforhodamine B assay; assay type: functional; settings: M14, 48 h, read-out: GI
How it was run: (§2)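 Single-dose screen at 10 µM across the NCI 60 panel. Cells in RPMI 1640 with 5% FBS and 2 mM L-glutamine, plated at 5000–40,000/well and preincubated 24 h at 37 °C, 5% CO2. Drug in DMSO, 48 h exposure. Fixed with TCA, stained with SRB, A515 read. Percent growth is taken relative to untreated control, and inhibition is 100 minus growth.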

NCI-H522 = assay: Growth inhibition of human NCI-H522 cells at 10 uM after 48 hrs by sulforhodamine B assay; assay type: functional; settings: NCI-H522, 48 h, read-out: GI; how it was run: as §2
Malme-3M = assay: Growth inhibition of human MALME-3M cells assessed as cell growth at 10^-5 M after 48 hrs by sulforhodamine B assay; assay type: functional; settings: read-out: Activity
RPMI-8226 = assay: Growth inhibition of human RPMI8226 cells at 10 uM after 48 hrs by sulforhodamine B assay; assay type: functional; settings: RPMI-8226, 48 h, read-out: GI; how it was run: as §2
DU-145 = assay: Growth inhibition of human DU145 cells at 10 uM after 48 hrs by sulforhodamine B assay; assay type: functional; settings: DU-145, 48 h, read-out: GI
How it was run: (§3)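 Single-dose NCI-60 prescreen at 10 µM for 48 h at 37 °C and 5% CO2, using cells grown in RPMI 1640 with 5% FBS and 2 mM glutamine. Protein was measured by SRB after TCA fixation: 10% final for adherent lines, 16% for suspension lines. Absorbance was read at 515 nm. Percent growth inhibition was obtained by subtracting percent growth from 100.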

IGROV-1 = assay: Growth inhibition of human IGROV1 cells at 10 uM after 48 hrs by sulforhodamine B assay; assay type: functional; settings: IGROV-1, 48 h, read-out: GI; how it was run: as §2
MDA-MB-435 = assay: Growth inhibition of human MDA-MB-435 cells at 10 uM after 48 hrs by sulforhodamine B assay; assay type: functional; settings: MDA-MB-435, 48 h, read-out: GI; how it was run: as §2
OVCAR-4 = assay: Growth inhibition of human OVCAR4 cells at 10 uM after 48 hrs by sulforhodamine B assay; assay type: functional; settings: OVCAR-4, 48 h, read-out: GI; how it was run: as §2
A498 = assay: Growth inhibition of human A498 cells at 10 uM after 48 hrs by sulforhodamine B assay; assay type: functional; settings: A498, 48 h, read-out: GI; how it was run: as §3
SF-295 = assay: Growth inhibition of human SF295 cells assessed as cell growth at 10^-6 M after 48 hrs by sulforhodamine B assay; assay type: functional; settings: SF-295, 48 h, read-out: Activity
[2] = Oral bioavailability in human; assay type: ADME, organism-based; settings: in silico prediction
RXF 393 = assay: Growth inhibition of human RXF393 cells at 10 uM after 48 hrs by sulforhodamine B assay; assay type: functional; settings: RXF 393, 48 h, read-out: GI; how it was run: as §2
[3] = Growth inhibition of human Hs 578T cells assessed as cell growth at 10^-8 M after 48 hrs by sulforhodamine B assay; assay type: functional; settings: read-out: Activity
How it was run: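 Five-dose screen at NCI. Cells in RPMI 1640 with 5% FBS and 2 mM L-glutamine, seeded at 5000–40,000 cells/well and grown 24 h at 37 °C, 5% CO2 before dosing, with time-zero plates TCA-fixed. Drug diluted from DMSO stock to 0.01, 0.1, 1, 10 and 100 µM final, 48 h. Cells fixed with cold TCA (10% final), stained with 0.4% SRB and read at 515 nm. Percent growth from Tz, control and test absorbances; GI50, TGI and LC50 from dose-response curves.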

A549 = assay: Growth inhibition of human A549/ATCC cells at 10 uM after 48 hrs by sulforhodamine B assay; assay type: functional; settings: A549, 48 h, read-out: GI; how it was run: as §3
U-251 = assay: Growth inhibition of human U251 cells at 10 uM after 48 hrs by sulforhodamine B assay; assay type: functional; settings: U-251, 48 h, read-out: GI; how it was run: as §2
UACC-257 = assay: Growth inhibition of human UACC257 cells at 10 uM after 48 hrs by sulforhodamine B assay; assay type: functional; settings: UACC-257, 48 h, read-out: GI; how it was run: as §2
UACC-62 = assay: Growth inhibition of human UACC62 cells at 10 uM after 48 hrs by sulforhodamine B assay; assay type: functional; settings: UACC-62, 48 h, read-out: GI; how it was run: as §2
786-0 = assay: Growth inhibition of human 786-0 cells at 10 uM after 48 hrs by sulforhodamine B assay; assay type: functional; settings: 786-0, 48 h, read-out: GI; how it was run: as §3
BT-549 = assay: Growth inhibition of human BT549 cells at 10 uM after 48 hrs by sulforhodamine B assay; assay type: functional; settings: BT-549, 48 h, read-out: GI; how it was run: as §3
OVCAR-3 = assay: Growth inhibition of human OVCAR3 cells at 10 uM after 48 hrs by sulforhodamine B assay; assay type: functional; settings: OVCAR-3, 48 h, read-out: GI; how it was run: as §2
PC-3 = assay: Growth inhibition of human PC3 cells at 10 uM after 48 hrs by sulforhodamine B assay; assay type: functional; settings: PC-3, 48 h, read-out: GI; how it was run: as §2
LOX IMVI = assay: Growth inhibition of human LOXIMVI cells at 10 uM after 48 hrs by sulforhodamine B assay; assay type: functional; settings: read-out: GI; how it was run: as §2
NCI-H226 = assay: Growth inhibition of human NCI-H226 cells at 10 uM after 48 hrs by sulforhodamine B assay; assay type: functional; settings: NCI-H226, 48 h, read-out: GI; how it was run: as §2
MCF7 = assay: Growth inhibition of human MCF7 cells at 10 uM after 48 hrs by sulforhodamine B assay; assay type: functional; settings: MCF7, 48 h, read-out: GI; how it was run: as §2
T47D = assay: Growth inhibition of human T47D cells at 10 uM after 48 hrs by sulforhodamine B assay; assay type: functional; settings: read-out: GI; how it was run: as §2
SNB-19 = assay: Growth inhibition of human SNB19 cells at 10 uM after 48 hrs by sulforhodamine B assay; assay type: functional; settings: SNB-19, 48 h, read-out: GI; how it was run: as §2
[4] = Growth inhibition of human NCI-ADR-RES cells at 10 uM after 48 hrs by sulforhodamine B assay; assay type: functional; settings: read-out: GI; how it was run: as §2
HT-29 = assay: Growth inhibition of human HT-29 cells at 10 uM after 48 hrs by sulforhodamine B assay; assay type: functional; settings: HT-29, 48 h, read-out: GI; how it was run: as §1

Row | SMILES | inhibition of growth at 10 µM [1] [%] | inhibition of growth at 10 µM (HCT-15) [%] | inhibition of growth at 10 µM (M14) [%] | inhibition of growth at 10 µM (NCI-H522) [%] | growth at 10 µM (Malme-3M) [%] | inhibition of growth at 10 µM (RPMI-8226) [%] | inhibition of growth at 10 µM (DU-145) [%] | inhibition of growth at 10 µM (IGROV-1) [%] | inhibition of growth at 10 µM (MDA-MB-435) [%] | inhibition of growth at 10 µM (OVCAR-4) [%] | inhibition of growth at 10 µM (A498) [%] | growth at 1 µM (SF-295) [%] | bioavailability [2] [%] | inhibition of growth at 10 µM (RXF 393) [%] | growth at 0.01 µM [3] [%] | inhibition of growth at 10 µM (A549) [%] | inhibition of growth at 10 µM (U-251) [%] | inhibition of growth at 10 µM (UACC-257) [%] | inhibition of growth at 10 µM (UACC-62) [%] | inhibition of growth at 10 µM (786-0) [%] | other results
1 | O=S(=O)(Nc1ccc(Cl)cc1)c1ccc2nc(-c3ccccc3)c(-c3ccccc3)nc2c1 | 37.5 | 44.7 | 31 | 50.8 | -43 | 86 | 24.4 | 20.8 | 35.6 | 30.3 | 44.3 | 82 | 100 | 98.8 | 84 | 41.9 | 39.5 | 17.9 | 30.6 | 66.9 | inhibition of growth at 10 µM (BT-549): 77.8%; inhibition of growth at 10 µM (OVCAR-3): 28.8%; inhibition of growth at 10 µM (PC-3): 60%; inhibition of growth at 10 µM (LOX IMVI): 38.4%; inhibition of growth at 10 µM (NCI-H226): -2.45%; inhibition of growth at 10 µM (MCF7): 47.7%; inhibition of growth at 10 µM (T47D): 72.1%; inhibition of growth at 10 µM (SNB-19): 31.9%; inhibition of growth at 10 µM [4]: 55.2%; inhibition of growth at 10 µM (HT-29): 70.4%
2 | O=S(=O)(Nc1ccccn1)c1ccc2nc(-c3ccccc3)c(-c3ccccc3)nc2c1 | 76.3 | 62.4 | 62.8 | 65.6 | -40 | 89.9 | 37.4 | 31.8 | 54.2 | 40.1 | 70.2 | 90 | 100 | -40.4 | 93 | 54.7 | 56.5 | 42.5 | 41.1 | 99.2 | inhibition of growth at 10 µM (BT-549): 80.2%; inhibition of growth at 10 µM (OVCAR-3): 48.9%; inhibition of growth at 10 µM (PC-3): 72.2%; inhibition of growth at 10 µM (LOX IMVI): 63.3%; inhibition of growth at 10 µM (NCI-H226): -1.38%; inhibition of growth at 10 µM (MCF7): 65.9%; inhibition of growth at 10 µM (T47D): 81.1%; inhibition of growth at 10 µM (SNB-19): 43.6%; inhibition of growth at 10 µM [4]: 73.2%; inhibition of growth at 10 µM (HT-29): 81.7%
